ChEMBL document CHEMBL4376860, “Discovery of Novel Dual Poly(ADP-ribose)polymerase and Phosphoinositide 3-Kinase Inhibitors as a Promising Strategy for Cancer Therapy” (J Med Chem, 2020)
Calls of active or inactive are those of the source. The rule behind the calls is not given here.

Legend:
MDA-MB-468 [1] = experiment: Inhibition of PI3K in human MDA-MB-468 cells assessed as increase in gammaH2AX foci formation at 1 uM measured after 72 hrs by DAPI staining based immunofluorescence microscopic analysis; type: cell-based
Method in brief: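 MDA-MB-468 cells on coverslips given drugs for 72 h. Fixed in 3% formaldehyde, permeabilized with 0.1% Triton X-100, blocked in 10% FBS/PBS, then rabbit anti-γH2AX (Ser139) overnight at 4 °C. Secondary antibody and DAPI stain followed. About 200 cells scored for foci; a cell was positive with more than 5 foci. Three independent experiments.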

MDA-MB-468 [2] = experiment: Induction of apoptosis in human MDA-MB-468 cells assessed as increase in cleaved PARP level at 1 uM […] by Western blot analysis; type: functional, cell-based
Mus musculus [3] = experiment: In vivo inhibition of PI3K in BALB/c mouse xenografted with human MDA-MB-468 cells assessed as reduction in AKT phosphorylation at S473 residue at 50 mg/kg, ip administered every 2 days for 34 days measured post-last dose by Western blot analysis; type: functional, organism-based
Mus musculus [4] = experiment: In vivo activation of ERK in BALB/c mouse xenografted with human MDA-MB-468 cells assessed as increase in ERK autophosphorylation at T202 residue at 50 mg/kg, ip administered every 2 days for 34 days measured post-last dose by Western blot analysis; type: functional, organism-based
Mus musculus [5] = experiment: In vivo inhibition of PI3K in BALB/c mouse xenografted with human MDA-MB-468 cells assessed as reduction in BRCA2 expression at 50 mg/kg, ip administered every 2 days for 34 days measured post-last dose by Western blot analysis; type: functional, organism-based
HCT-116 = experiment: Potency index, ratio of BKM120 IC50 to test compound IC50 for antiproliferative activity against human HCT116 cells; type: functional
[6] = biological target: Poly [ADP-ribose] polymerase 1 (Homo sapiens, UniProt P09874); experiment: Inhibition of recombinant human PARP1 using histone as substrate after 1 hr in presence of biotinylated NAD+ by ELISA
Mus musculus [7] = experiment: In vivo inhibition of PI3K in BALB/c mouse xenografted with human MDA-MB-468 cells assessed as reduction in BRCA1 expression at 50 mg/kg, ip administered every 2 days for 34 days measured post-last dose by Western blot analysis; type: functional, organism-based
MDA-MB-468 [8] = experiment: Inhibition of PI3K in human MDA-MB-468 cells assessed as reduction in pS6 phosphorylation at S240 residue at 1 uM measured after 6 to 72 hrs by Western blot analysis; type: cell-based
Method in brief: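 MDA-MB-468 cells seeded overnight, then exposed for 6 h; control medium contained 1‰ DMSO. Lysates run on 8–12% SDS-PAGE and transferred to PVDF. Blots blocked in 5% BSA/TBST and probed for pAKT-Ser473/total AKT or pS6-Ser240/total S6, with β-actin as loading control. HRP secondary with ECL detection; bands quantified by densitometry. Three independent experiments.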

MDA-MB-468 [9] = experiment: Activation of ERK in human MDA-MB-468 cells assessed as increase in ERK autophosphorylation at T202 residue at 1 uM measured after 6 to 72 hrs by Western blot analysis; type: cell-based
Method in brief: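 MDA-MB-468 cells seeded in six-well plates, incubated overnight, then treated for 6 h, with 1‰ (v/v) DMSO medium as control. Lysates cleared at 4 °C, protein quantified by BCA, resolved by 8-12% SDS-PAGE and transferred to PVDF. Membranes blocked in 5% BSA/TBST, probed with primary antibodies (pERK-Thr202, total ERK, cleaved PARP, β-actin) and HRP secondary. ECL detection, band densitometry.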

[10] = biological target: Phosphatidylinositol 4,5-bisphosphate 3-kinase catalytic subunit gamma isoform (Homo sapiens, UniProt P48736); experiment: Inhibition of PI3Kgamma (unknown origin) using PIP2 as substrate measured after 1 hr by ADP-glo plus luminescence assay
MDA-MB-231 = experiment: Potency index, ratio of BKM120 IC50 to test compound IC50 for antiproliferative activity against human MDA-MB-231 cells; type: functional
[11] = Toxicity in BALB/c mouse xenografted with human MDA-MB-468 cells assessed as mortality at 27.5 mg/kg, ip administered every 2 days for 34 days; type: organism-based; conditions: in vivo
Method in brief: (§1)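 Nude mice bearing subcutaneous right-flank MDA-MB-468 tumours (2 × 10^6 exponential-phase cells implanted). Randomised at about 100 mm³ tumour volume; 6 mice per group. Dosed ip every 2 days for 34 days. Vehicle controls received PBS with 5% DMSO. Body weight and tumour size recorded every 2 days; tumour volume calculated as ab²/2 from caliper diameters.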

MDA-MB-468 [12] = experiment: Induction of DNA damage in human MDA-MB-468 cells at 1 uM measured after 72 hrs in presence of PARP inhibitor olaparib by comet assay; type: functional, cell-based
Method in brief: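 MDA-MB-468 cells treated for 72 h, harvested and run in a neutral comet assay. Ethidium bromide staining after electrophoresis. About 200 cell images per group analysed with CASP. DNA damage scored as tail intensity (percentage DNA in tail) and olive tail moment. Mean ± SD of three independent experiments.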

Ramos = experiment: cells; conditions: Homo sapiens, 168 h, read-out: pIC50 (converted)
MDA-MB-468 [13] = experiment: Inhibition of PI3K in human MDA-MB-468 cells assessed as reduction in BRCA2 mRNA level at 1 uM in presence of PARP inhibitor olaparib by Trizol reagent-based RT-PCR analysis; type: cell-based
Method in brief: (§2)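 Total RNA from treated MDA-MB-468 cells extracted with TRIzol. BRCA1 or BRCA2 mRNA quantified by real-time PCR with GAPDH as internal control. Results given as fold change relative to the internal control. Mean ± SD of three independent experiments.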

MDA-MB-468 [14] = experiment: Antitumor activity against human MDA-MB-468 cells xenografted in BALB/c mouse assessed as tumor growth inhibition at 27.5 mg/kg, ip administered every 2 days for 34 days and measured at 2 days interval during compound dosing relative to control; type: functional; conditions: MDA-MB-468, ip, read-out: TGI
MDA-MB-468 [15] = experiment: Inhibition of PI3K in human MDA-MB-468 cells assessed as reduction in BRCA1 mRNA level at 1 uM in presence of PARP inhibitor olaparib by Trizol reagent-based RT-PCR analysis; type: cell-based; method in brief: as §2
HCC1937 = experiment: cells; conditions: Homo sapiens, HCC1937, 168 h, read-out: pIC50 (converted)
Jurkat = experiment: cells; conditions: Homo sapiens, 168 h, read-out: pIC50 (converted)
MDA-MB-468 [16] = experiment: Antitumor activity against human MDA-MB-468 cells xenografted in BALB/c mouse assessed as tumor growth inhibition at 27.5 mg/kg, ip administered every 2 days for 34 days and measured at 2 days interval during compound dosing in presence of PARP inhibitor olaparib relative to control; type: functional; conditions: MDA-MB-468, ip, read-out: TGI
[17] = Toxicity in BALB/c mouse xenografted with human MDA-MB-468 cells assessed as mortality at 50 mg/kg, ip administered every 2 days for 34 days in presence of PARP inhibitor olaparib; type: organism-based; conditions: in vivo; method in brief: as §1
MDA-MB-468 [18] = experiment: Induction of apoptosis in human MDA-MB-468 cells assessed as necrotic cells at 1 uM measured after 72 hrs in presence of PARP inhibitor olaparib by Annexin V-FITC/propidium iodide staining based flow cytometry (reference value: 0.13%); type: functional

Chain of Phosphatidylinositol 4,5-bisphosphate 3-kinase catalytic subunit gamma isoform (P48736 whole entry, canonical isoform): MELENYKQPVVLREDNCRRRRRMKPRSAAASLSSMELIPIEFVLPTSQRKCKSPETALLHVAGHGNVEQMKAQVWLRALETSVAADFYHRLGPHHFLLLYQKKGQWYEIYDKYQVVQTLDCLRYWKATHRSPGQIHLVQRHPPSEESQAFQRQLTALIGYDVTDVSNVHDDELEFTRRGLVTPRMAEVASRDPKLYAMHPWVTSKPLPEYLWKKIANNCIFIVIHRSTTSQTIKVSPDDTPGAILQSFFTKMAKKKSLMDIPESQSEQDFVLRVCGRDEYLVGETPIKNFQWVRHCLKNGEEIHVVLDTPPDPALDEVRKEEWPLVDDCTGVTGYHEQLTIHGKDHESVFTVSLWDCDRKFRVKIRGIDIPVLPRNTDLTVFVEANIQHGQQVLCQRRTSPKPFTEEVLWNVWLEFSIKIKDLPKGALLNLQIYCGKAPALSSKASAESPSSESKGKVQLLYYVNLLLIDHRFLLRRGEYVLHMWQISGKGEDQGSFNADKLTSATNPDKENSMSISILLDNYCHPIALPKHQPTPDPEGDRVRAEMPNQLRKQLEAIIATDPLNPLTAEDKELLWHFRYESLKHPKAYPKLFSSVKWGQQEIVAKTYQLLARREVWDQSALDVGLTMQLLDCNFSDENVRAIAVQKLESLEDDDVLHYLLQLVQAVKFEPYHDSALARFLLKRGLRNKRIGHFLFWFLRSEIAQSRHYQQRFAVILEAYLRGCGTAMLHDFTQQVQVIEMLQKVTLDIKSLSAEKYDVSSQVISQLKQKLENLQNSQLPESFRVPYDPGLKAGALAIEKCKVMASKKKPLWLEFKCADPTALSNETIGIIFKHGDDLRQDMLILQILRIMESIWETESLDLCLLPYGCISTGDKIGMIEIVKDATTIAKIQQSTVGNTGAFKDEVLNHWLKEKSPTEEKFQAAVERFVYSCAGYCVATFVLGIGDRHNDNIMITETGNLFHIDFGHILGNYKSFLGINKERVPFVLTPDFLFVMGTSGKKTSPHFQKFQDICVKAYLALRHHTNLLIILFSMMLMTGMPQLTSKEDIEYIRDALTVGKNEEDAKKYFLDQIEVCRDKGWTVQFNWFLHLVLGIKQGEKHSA
Chain of Poly [ADP-ribose] polymerase 1 (P09874 whole entry): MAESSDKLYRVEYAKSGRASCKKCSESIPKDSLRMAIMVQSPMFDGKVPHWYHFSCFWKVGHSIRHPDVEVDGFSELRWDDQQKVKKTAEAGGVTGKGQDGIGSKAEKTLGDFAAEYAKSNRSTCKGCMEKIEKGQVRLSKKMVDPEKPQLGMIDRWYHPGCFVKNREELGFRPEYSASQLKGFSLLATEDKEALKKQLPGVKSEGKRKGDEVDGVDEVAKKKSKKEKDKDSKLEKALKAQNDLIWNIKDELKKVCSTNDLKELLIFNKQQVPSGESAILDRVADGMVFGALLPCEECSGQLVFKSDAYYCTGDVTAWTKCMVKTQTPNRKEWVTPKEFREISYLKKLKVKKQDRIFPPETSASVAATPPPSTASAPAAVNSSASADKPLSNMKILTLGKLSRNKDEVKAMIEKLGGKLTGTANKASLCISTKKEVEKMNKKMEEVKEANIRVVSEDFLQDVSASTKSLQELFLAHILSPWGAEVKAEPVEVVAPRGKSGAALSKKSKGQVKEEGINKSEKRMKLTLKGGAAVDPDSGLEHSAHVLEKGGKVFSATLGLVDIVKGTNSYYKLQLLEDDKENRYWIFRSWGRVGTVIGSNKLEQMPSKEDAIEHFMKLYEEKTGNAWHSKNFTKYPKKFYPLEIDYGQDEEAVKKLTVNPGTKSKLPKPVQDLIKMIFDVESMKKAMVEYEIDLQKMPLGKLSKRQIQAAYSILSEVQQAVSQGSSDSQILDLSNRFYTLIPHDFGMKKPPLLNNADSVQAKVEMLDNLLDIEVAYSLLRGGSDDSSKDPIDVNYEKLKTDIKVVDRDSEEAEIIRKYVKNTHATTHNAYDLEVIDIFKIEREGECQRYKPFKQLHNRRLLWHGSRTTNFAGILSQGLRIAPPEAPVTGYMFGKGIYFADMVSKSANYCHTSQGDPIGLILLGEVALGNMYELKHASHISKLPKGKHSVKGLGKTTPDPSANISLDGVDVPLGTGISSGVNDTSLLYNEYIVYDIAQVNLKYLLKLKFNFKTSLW

Nc1cc(C(F)(F)F)c(-c2nc3c(c(N4CCOCC4)n2)CCN(C(=O)c2cc(Cc4n[nH]c(=O)c5ccccc45)ccc2F)C3)cn1
inhibition (MDA-MB-468 [1]): Active | Activity (MDA-MB-468 [2]): Active | inhibition (Mus musculus [3]): Active | Activity (Mus musculus [4]): Active | inhibition (Mus musculus [5]): Active | Ratio IC50 (HCT-116): >=4 | IC50 [6]: 6.03 nM | inhibition (Mus musculus [7]): Active | inhibition (MDA-MB-468 [8]): Active | Activity (MDA-MB-468 [9]): Active | IC50 [10]: 832 nM | Ratio IC50 (MDA-MB-231): >=4

Nc1cc(C(F)(F)F)c(-c2cc(N3CCOCC3)nc(N3CCOCC3)n2)cn1 [BUPARLISIB]
Activity [11]: Non-Toxic | Activity (MDA-MB-468 [12]): Active | IC50 (Ramos): 1170 nM | inhibition (MDA-MB-468 [13]): Active | inhibition in vivo at 27.5 mg/kg (MDA-MB-468 [14]): 33.4% | inhibition (MDA-MB-468 [15]): Active | IC50 (HCC1937): 1700 nM | IC50 (Jurkat): 1290 nM | inhibition in vivo at 27.5 mg/kg (MDA-MB-468 [16]): 48.4% | Activity [17]: Non-Toxic | Activity (MDA-MB-468 [18]): 1.48%
